For series [1], the target named is T1, Amine oxidase [flavin-containing] B (Homo sapiens, UniProt P27338).
T1 sequence (P27338 whole entry): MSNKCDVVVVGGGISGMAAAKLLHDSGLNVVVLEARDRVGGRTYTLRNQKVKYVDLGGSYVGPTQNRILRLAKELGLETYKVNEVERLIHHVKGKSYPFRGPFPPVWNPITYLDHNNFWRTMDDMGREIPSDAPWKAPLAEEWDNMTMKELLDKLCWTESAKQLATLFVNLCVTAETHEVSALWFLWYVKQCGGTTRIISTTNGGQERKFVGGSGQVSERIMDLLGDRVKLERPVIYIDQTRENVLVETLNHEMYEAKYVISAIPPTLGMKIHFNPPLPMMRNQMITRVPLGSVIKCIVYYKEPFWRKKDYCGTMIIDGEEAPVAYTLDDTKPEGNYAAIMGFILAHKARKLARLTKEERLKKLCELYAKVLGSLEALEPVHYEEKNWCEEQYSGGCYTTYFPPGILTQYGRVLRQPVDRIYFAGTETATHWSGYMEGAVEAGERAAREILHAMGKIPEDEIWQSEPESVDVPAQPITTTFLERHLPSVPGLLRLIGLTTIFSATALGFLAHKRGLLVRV
Nature of the series: Competitive inhibition of recombinant human MAO-B assessed as Vmax for substrate using varying level of benzylamine substrate preincubated for 15 mins followed by substrate addition measured after 20 mins by Lineweaver-Burk plot analysis. The gist of the method: (§1)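 Recombinant human MAO-B with benzylamine at 0.065, 0.125, 0.25, 0.5, 1, 2 and 4 mM, with inhibitor at 0, 0.3, 1 and 3 nM. Amplex Red/HRP H2O2-coupled fluorescence in 50 mM sodium phosphate pH 7.4 at 37 °C. Initial rates taken from progression curves; Lineweaver-Burk double-reciprocal analysis.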

Series [2] concerns Mus musculus. Nature of the series: Anti-parkinson's activity in MPTP-induced C57Bl/6 mouse model of Parkinson's disease assessed as restoration of MPTP-induced reduction in TH-immunoreactive fiber density in striatum at 30 mg/kg, po administered for 3 consecutive days measured 6 days after MPTP injection by DAB staining based microscopic method. It counts as functional, organism-based. The gist of the method:
(§2)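 Male C57Bl/6 mice, 10 weeks old, 23–25 g (n = 5-8 per group). MPTP-HCl 20 mg/kg i.p., given as 4 injections at 2 h intervals. Drug 30 mg/kg/day p.o. for 3 consecutive days spanning MPTP dosing. Vehicle was 12.5% castor oil/ethanol (equal parts) in distilled water. Saline-treated controls.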

Series [3] has as its system Mus musculus. Nature of the series: Anti-parkinson's activity in MPTP-induced C57Bl/6 mouse model of Parkinson's disease assessed as restoration of motor ability by measuring ascending ability to reach stable position at 30 mg/kg, po administered for 3 consecutive days measured 6 days after MPTP injection by coathanger method. The format is functional, organism-based. An outline of the steps:
as §2

For series [4], the target named is T1, Amine oxidase [flavin-containing] B. The experiment in a line: Competitive inhibition of recombinant human MAO-B using varying level of benzylamine substrate preincubated for 15 mins followed by substrate addition measured after 20 mins by Lineweaver-Burk plot analysis. An outline of the steps:
as §1

A further series is filed under the species Homo sapiens. The experiment in a line: Selectivity index, ratio of IC50 for recombinant human MAO-A to IC50 for recombinant human MAO-B.
Series [5] deals with Mus musculus. Nature of the series: Anti-parkinson's activity in MPTP-induced C57Bl/6 mouse model of Parkinson's disease assessed as restoration of MPTP-induced weight loss at 30 mg/kg, po administered for 3 consecutive days. The format is functional, organism-based. The gist of the method:
as §2

The subject of series [6] is Mus musculus. The experiment in a line: Anti-parkinson's activity in MPTP-induced C57Bl/6 mouse model of Parkinson's disease assessed as restoration of motor ability at 30 mg/kg, po administered for 3 consecutive days measured 6 days after MPTP injection by vertical grid test. The format is functional, organism-based. The gist of the method:
as §2

For series [7], the system named is Mus musculus. Nature of the series: Restoration of MPTP-induced tyrosine hydroxylase enzyme activity loss in C57Bl/6 mouse assessed as enzyme activity loss in DAergic neurons of substantia nigra pars compacta at 30 mg/kg, po administered for 3 consecutive days measured 6 days after MPTP injection by DAB staining based microscopic method. It counts as functional. An outline of the steps:
as §2

Series [8] has as its target T1, Amine oxidase [flavin-containing] B. The experiment in a line: Inhibition of recombinant human MAO-B using benzylamine as substrate preincubated for 15 mins followed by substrate addition measured after 20 mins by amplex red reagent based spectrophotometric assay.
Series [9] addresses T2, Amine oxidase [flavin-containing] A (Homo sapiens, UniProt P21397).
T2 sequence (P21397 whole entry): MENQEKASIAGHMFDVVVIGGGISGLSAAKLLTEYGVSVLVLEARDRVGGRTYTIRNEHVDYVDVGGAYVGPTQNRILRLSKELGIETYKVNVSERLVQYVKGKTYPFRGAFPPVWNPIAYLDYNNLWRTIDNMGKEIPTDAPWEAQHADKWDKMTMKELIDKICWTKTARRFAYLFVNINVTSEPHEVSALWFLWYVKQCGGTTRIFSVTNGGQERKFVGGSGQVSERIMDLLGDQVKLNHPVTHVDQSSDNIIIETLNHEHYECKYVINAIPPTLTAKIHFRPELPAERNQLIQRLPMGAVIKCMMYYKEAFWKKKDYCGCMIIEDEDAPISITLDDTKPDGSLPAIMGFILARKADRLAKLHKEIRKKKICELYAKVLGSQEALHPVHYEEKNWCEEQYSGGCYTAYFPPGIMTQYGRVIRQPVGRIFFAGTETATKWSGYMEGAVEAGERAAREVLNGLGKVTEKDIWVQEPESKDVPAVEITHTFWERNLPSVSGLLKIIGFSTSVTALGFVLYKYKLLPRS
Nature of the series: Inhibition of recombinant human MAO-A using p-tyramine as substrate preincubated for 15 mins followed by substrate addition measured after 20 mins by amplex red reagent based spectrophotometric assay. An outline of the steps:
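Recombinant human MAO-A with compounds at final 10⁻⁵–10 µM, preincubated 15 min at 37 °C in 50 mM sodium phosphate, pH 7.4. Reaction started by adding 200 µM Amplex Red, 2 U/mL horseradish peroxidase and 2 mM p-tyramine. IC50 came from dose-response curves in quadruplicate, as mean ± S.E.M.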

Activity calls are given as the source filed them. The rule behind the calls is not given here. A value given as a limit tells only on which side of the number the result lay.

For `Cl.NCCc1ccc(OCc2ccc(C(F)(F)F)cc2)cc1`, the Vmax in series [1] came out at 5.86 ×10⁷ U/min. For the same molecule, the outcome in the series with Mus musculus [2], in the series with Mus musculus [3], in the series on Mus musculus [5] and in the series with Mus musculus [6] was Active. Also, the inhibition constant Ki (commonly a measure of affinity in units of concentration, obtained from inhibition or displacement) in series [4] is 6.88 nM. Moreover, in the series listed under Homo sapiens, the Ratio IC50 was above 11000. Besides, the Activity with Mus musculus [7] is 38%. In addition, the IC50 (usually the concentration needed to halve the response being measured) in [8] was 9 nM; in [9] it was above 100000 nM.

The values are drawn from ChEMBL document CHEMBL4177719, “Synthesis and evaluation of biaryl derivatives for structural characterization of selective monoamine oxidase B inhibitors toward Parkinson's disease therapy” (Bioorg Med Chem, 2018).
